Measurements taken from ChEMBL document CHEMBL1156720, “Synthesis and antimicrobial activity of dermaseptin S1 analogues” (Bioorg Med Chem, 2008).
Values joined by “and” are separate entries in the source; they are usually repeats but may differ in a detail not shown here. Identical values can stand only once.

Experiments:
Staphylococcus aureus [1] = test: Antibacterial activity against Staphylococcus aureus Cowan 1 NCTC 8530 after 24 hrs by microdilution serial twofold assay; format: functional; conditions: Cowan 1, 24 h
Procedure, shortened: (§1)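 Bacteria grown in static culture at 37 °C in Mueller Hinton broth and diluted to 5 × 10⁵ CFU/mL. Peptides were tested by twofold serial microdilution starting from 100 μg/mL, with peptide-free control wells. The MIC was the lowest concentration with no rise in turbidity after overnight incubation at 37 °C. Values are means of at least two independent experiments run in duplicate.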

Leishmania major [2] = test: Antileishmanial activity against Leishmania major MHOM/IL/67/JERICHO-2 after 24 hrs by dye exclusion method; format: functional
Procedure, shortened: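 Promastigotes were grown at 25 °C in medium 199 with 20% heat-inactivated FCS, penicillin/streptomycin, L-glutamine, HEPES, adenine, hemin and biotin. They were resuspended at 5 × 10⁵ viable cells/mL and exposed to serial peptide dilutions at 25 °C with agitation. Viability was counted by trypan blue exclusion in a haemocytometer.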

Staphylococcus aureus [3] = test: Antibacterial activity against Staphylococcus aureus Cowan 1 NCTC 8530 after 3 hrs by microdilution serial twofold assay; format: functional; conditions: Cowan 1, 3 h, read-out: LD50 (the source's name)
Procedure, shortened: (§2)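 Mueller Hinton Broth static cultures grown at 37 °C and diluted to 5 × 10⁵ CFU/mL. Peptides were tested by twofold serial microdilution starting from 100 μg/mL in a final volume of 200 μL, with peptide-free controls. After 3 h incubation, cultures were serially 10-fold diluted in PBS and plated on Mueller Hinton Agar. Counts were taken after 24 h at 37 °C. Value is the dose giving 50% bacterial lethality.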

Leishmania major [4] = test: Antileishmanial activity against Leishmania major MHOM/IL/67/JERICHO-2 assessed as protozoal viability after 24 hrs by dye exclusion method; format: functional
Procedure, shortened: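 Promastigotes grown at 25 °C in supplemented medium 199 containing 20% heat-inactivated FCS, then resuspended at 5 × 10⁵ viable/mL with serially diluted peptides. After 24 h at 25 °C with agitation, viable cells were counted by haemocytometer using trypan blue exclusion. LC₅₀ is the 50% survival reduction versus an untreated culture, fitted by nonlinear regression. Run in triplicate.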

Escherichia coli [5] = test: Antibacterial activity against Escherichia coli HB101 after 24 hrs by microdilution serial twofold assay; format: functional; conditions: HB101, 24 h; procedure, shortened: as §1
Escherichia coli [6] = test: Antibacterial activity against Escherichia coli HB101 after 3 hrs by microdilution serial twofold assay; format: functional; conditions: HB101, 3 h, read-out: LD50 (the source's name); procedure, shortened: as §2
[7] = Toxicity assessed as hemolytic activity in human red blood cells after 30 mins; format: cell-based, Erythrocyte; conditions: read-out: HD50
Procedure, shortened: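 Serially diluted peptides were incubated with 10⁸ washed human RBC (100 µL) for 30 min at 37 °C with agitation. After centrifugation at 900g for 10 min, haemoglobin in the supernatant was read at 550 nm. Distilled water gave maximal lysis. HC₅₀ is the mean from at least two independent experiments run in triplicate.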

Staphylococcus aureus [8] = test: Antibacterial activity against Staphylococcus aureus ATCC 6538P after 24 hrs by microdilution serial twofold assay; format: functional
Bacillus subtilis = test: Antibacterial activity against Bacillus subtilis ATCC 9466 after 24 hrs by microdilution serial twofold assay; format: functional; conditions: ATCC 9466, 24 h
Pseudomonas aeruginosa [9] = test: Antibacterial activity against Pseudomonas aeruginosa ATCC 15442 after 24 hrs by microdilution serial twofold assay; format: functional; conditions: ATCC 15442, 24 h
[10] = system: Stenotrophomonas maltophilia; test: Antibacterial activity against Stenotrophomonas maltophilia FC after 24 hrs by microdilution serial twofold assay; format: functional; procedure, shortened: as §1
Candida albicans = test: Antifungal activity against wild type Candida albicans by broth microdilution method; format: functional
Procedure, shortened: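 Wild-strain yeast was tested in triplicate by broth microdilution following NCCLS recommendations. The MIC was the lowest peptide concentration with no increase in turbidity after overnight incubation at 37 °C.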

Staphylococcus aureus [11] = test: Antibacterial activity against multi drug-resistant Staphylococcus aureus after 24 hrs by microdilution serial twofold assay; format: functional
Procedure, shortened: (§3)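 Mueller Hinton Broth cultures grown statically at 37 °C and diluted to 5 × 10⁵ CFU/mL. Twofold serial microdilution from 100 μg/mL peptide, final volume 200 μL, with peptide-free controls. MIC is the lowest concentration with no turbidity increase after overnight incubation at 37 °C. Means come from at least two independent experiments run in duplicate.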

Pseudomonas aeruginosa [12] = test: Antibacterial activity against multi drug-resistant Pseudomonas aeruginosa after 24 hrs by microdilution serial twofold assay; format: functional; procedure, shortened: as §3
Burkholderia cepacia = test: Antibacterial activity against Burkholderia cepacia 6/06 after 24 hrs by microdilution serial twofold assay; format: functional; procedure, shortened: as §1

| Substance | MIC (Staphylococcus aureus [1]) | MIC (Leishmania major [2]) | LC50 (Staphylococcus aureus [3]) | LC50 (Leishmania major [4]) | MIC (Escherichia coli [5]) | LC50 (Escherichia coli [6]) | HC50 at 0.5 h [7] | MIC (Staphylococcus aureus [8]) | MIC (Bacillus subtilis) | MIC (Pseudomonas aeruginosa [9]) | MIC [10] | MIC (Candida albicans) | MIC (Staphylococcus aureus [11]) | MIC (Pseudomonas aeruginosa [12]) | MIC (Burkholderia cepacia) |
| --- | --- | --- | --- | --- | --- | --- | --- | --- | --- | --- | --- | --- | --- | --- | --- |
| H-ALWKTMLKKLGT-NH2 | > 54 µM | 100 µg/mL and 54.2 µM | 54 µM | 50 µg/mL and 27.1 µM | > 54 µM | 54 µM | > 100 µM | – | – | – | – | – | – | – | – |
| H-ALWKTMLKKLGTM-NH2 | > 50.6 µM | 100 µg/mL and 50.6 µM | 50.6 µM | 50 µg/mL and 25.3 µM | 50.6 µM | 22.7 µM | > 100 µM | – | – | – | – | – | – | – | – |
| H-ALWKTMLKKLGTMA-NH2 | > 48.8 µM | 100 µg/mL and 48.8 µM | 28.3 µM | 50 µg/mL and 24.4 µM | 48.8 µM | 20.5 µM | > 100 µM | – | – | – | – | – | – | – | – |
| H-ALWKTMLKKLGTMAL-NH2 | 11.5 µM | 50 µg/mL and 22.8 µM | 2.7 µM | 19 µg/mL and 8.7 µM | 2.9 µM | 1.4 µM | > 100 µM | 5.7 µM | 5.7 µM | > 47 µM | > 45 µM | 23.7 µM | > 47 µM | > 47 µM | 23.7 µM |
| H-ALWKTMLKKLGTMALHAGK-NH2 | 35.9 µM | 50 µg/mL and 17.9 µM | 10.7 µM | 22 µg/mL and 7.9 µM | 3.6 µM | < 1.8 µM | > 100 µM | – | – | – | – | – | – | – | – |
| H-ALWKTMLKKLGTMALHAGKAALGAAADTI-NH2 | 2.7 µM | 25 µg/mL and 6.1 µM | < 1.5 µM | 9.6 µg/mL and 2.3 µM | 2.7 µM | 2.2 µM | > 100 µM | – | – | – | – | – | – | – | – |
| H-ALYKTMLKKLGTMAL-NH2 | > 46.7 µM | – | > 46.7 µM | – | > 46.7 µM | > 46.7 µM | > 100 µM | > 45 µM | > 45 µM | > 45 µM | > 45 µM | > 45 µM | > 45 µM | > 45 µM | > 45 µM |
| H-KALWKTMLKKLGTMAL-NH2 | 20.8 µM | – | 2.7 µM | – | 2.6 µM | < 0.8 µM | > 100 µM | 2.6 µM | 21 µM | 5.2 µM | 21 µM | 10.1 µM | > 42 µM | 21 µM | 42 µM |
